PAD4 inh: inhibitors of human PAD4. recombinant PAD4, RCA probe fluorescence polarization. 330,000 compounds, 0.41% hits. AID 485272. inhibition, % at 6.36 µM;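 active = percent inhibition above a cutoff equal to the mean of all tested compounds plus 3 SD, cut at about 15% in these data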;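 also: 0% = PAD4 with RCA probe and DMSO and 100% = probe without PAD4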
Target sequence (Q9UM07 whole entry, looked up): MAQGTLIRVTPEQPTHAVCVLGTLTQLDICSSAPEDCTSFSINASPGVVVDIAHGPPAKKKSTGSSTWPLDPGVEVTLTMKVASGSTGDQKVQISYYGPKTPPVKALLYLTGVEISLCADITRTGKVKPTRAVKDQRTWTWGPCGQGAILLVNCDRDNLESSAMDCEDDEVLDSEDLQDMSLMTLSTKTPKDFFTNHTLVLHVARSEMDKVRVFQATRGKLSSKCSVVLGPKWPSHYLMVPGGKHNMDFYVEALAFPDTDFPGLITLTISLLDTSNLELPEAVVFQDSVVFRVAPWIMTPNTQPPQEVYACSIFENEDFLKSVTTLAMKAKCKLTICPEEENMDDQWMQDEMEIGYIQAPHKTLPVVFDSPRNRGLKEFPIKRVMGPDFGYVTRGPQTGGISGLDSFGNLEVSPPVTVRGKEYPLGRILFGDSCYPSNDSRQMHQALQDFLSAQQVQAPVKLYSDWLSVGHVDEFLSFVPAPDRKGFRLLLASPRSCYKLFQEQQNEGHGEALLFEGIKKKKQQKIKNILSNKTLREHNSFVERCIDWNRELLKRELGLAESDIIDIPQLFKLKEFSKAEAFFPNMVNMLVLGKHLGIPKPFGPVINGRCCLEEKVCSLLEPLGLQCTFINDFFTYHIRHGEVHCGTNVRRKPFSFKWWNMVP
Apaf1 inhib: blocks human Apaf-1 apoptosome activity; 330,000 compounds, 0.71% hits; reconstituted apoptosome caspase-3 activity, DEVD-Rh110 fluorescence; O14727; inhibition, % at 20 µM; active = inhibition of at least 40% at 20 µM;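 also: plate controls were DMSO wells for no effect and DEVD-CHO caspase inhibitor wells for full effect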
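Material: reconstituted apoptosome with Apaf-1, cytochrome c, caspase-9, procaspase-3, dATP; medium: pH 7.5 Hepes buffer with CHAPS, BSA, DTT; also added: cytochrome c and DEVD-Rh110 substrate; timing: 30 min plus 50 min, RT; signal: Rh110 fluorescence intensity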
TDP2 absorb: TDP2 (human) inhibition, absorbance primary screen; O95551; recombinant TDP2, T5PNP hydrolysis, p-nitrophenol absorbance 415 nm; inhibition, % at 12.8 µM; 370,000 compounds, 0.34% hits; AID 720702;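 active = inhibition above the mean of all tested compounds plus 3 SD, set per campaign, cut at about 25% in these data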;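 also: 0% = DMSO with enzyme and 100% = buffer with substrate but no TDP2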
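System – recombinant human TDP2 · Quantity – TDP2 enzyme at 120 nM final · Doses – single concentration, 12.8 µM nominal, with 1% DMSO · Incubation – 2 h at 37 °C · Measured by – epi absorbance of p-nitrophenol freed from T5PNP by hydrolysis · Read-out – % inhibition relative to enzyme-containing and enzyme-free wells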
GSTO1 inh: GSTO1 inhibition, counter-screen for RBBP9 inhibitors; P78417; recombinant GSTO1, activity-based probe fluorescence polarization; inhibition, % at 5.96 µM; 300,000 compounds, 1.1% hits; AID 1974;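 active = inhibition above the campaign mean inhibition plus 3 SD, cut at about 35% in these data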;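 also: 0% = GSTO1-1 with DMSO and 100% = wells lacking GSTO1-1 enzyme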
PRMT1 FP inh: blocks human protein arginine methyltransferase 1 | Q99873 | recombinant PRMT1, activity-based probe fluorescence polarization | inhibition, % at 2.79 µM | 370,000 compounds, 1.3% hits;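 active = inhibition above about 21% made by adding two undisclosed values, limit read from the data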
TDP2 confirm: confirmation of human TDP2 inhibitors. shares compounds with TDP2 absorb. 1,100 compounds, 22% hits. inhibition, % at 12.8 µM. recombinant human TDP2, absorbance read-out. AID 743263; in the data active = inhibition above about 25%;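 also: 0% = vehicle with enzyme and 100% = no enzyme buffer only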
Active calls of the source: *; · = not tested or not shown. An excerpt weighted towards active compounds, which were near 2.6% of everything screened.

SMILES	PAD4 inh	Apaf1 inhib	TDP2 absorb	GSTO1 inh	PRMT1 FP inh	TDP2 confirm
C[C@H]1COc2cc(N3CCC[C@H]3CO)ccc2S(=O)(=O)N1	·	·	-1	·	-3	·
CCn1cc(S(=O)(=O)Nc2ncccn2)cn1	2	-8	25*	-16	3	1
CCOc1ccc2[nH]c3c(NCCO)ncnc3c2c1	·	4	27*	·	3	3
Cc1nn(C(C)C(=O)NCc2ccco2)c(=O)c2nn(-c3ccccc3)c(C)c12 (centres undefined)	5	-4	28*	0	5	5
CCN(CC(=O)Nc1c(F)cccc1F)C(=O)C1=COCCO1	1	-5	4	5	-2	·
O=C(Nc1ccccc1-c1ccccc1)c1ccc(=O)[nH]n1	0	6	15	-2	0	·
COC(=O)C1=C(C)N(Cc2ccccc2C(F)(F)F)C(=NCc2cc(OC)c(OC)c(OC)c2)NC1CCc1ccccc1 (centres undefined)	·	·	-6	·	-3	·
C=CCN1C=C2C(=O)C(C)(OC(=O)c3cccs3)C(=O)C=C2C=C1CCCC(=O)OC (centres undefined)	13	29	26*	31	6	4
COc1cc(/C=C/C(=O)OCC(=O)Nc2cc(C)on2)ccc1OCC#N	·	2	26*	·	-3	-8
CC(C)(C)NC(=O)C1C(c2ccc(C(F)(F)F)cc2)=Nc2ccccc2N1C(=O)c1cccc2ccccc12 (centres undefined)	·	·	0	·	6	·
CC(CC(=O)O)CC(=O)Nc1cc(C(F)(F)F)cc(C(F)(F)F)c1 (centres undefined)	4	-9	-2	-1	-5	·
Cc1nnc(SCc2ccccc2)n(N)c1=O	3	-6	58*	3	1	-4
O=C(OCCCN1CCC2(CCC(c3ccccc3)CC2)C1=O)c1ccccc1 (centres undefined)	·	·	6	·	-1	·
Cc1ccc(CNC(=O)CC(C)S(=O)(=O)c2ccc3c(c2)NC(=O)CO3)cc1 (centres undefined)	-4	-7	-8	6	7	·
Cc1nc(C)c(-c2csc(Nc3cccc(O)c3)n2)s1	2	8	4	-4	4	·
Nc1c2c(=O)[nH]c(O)cc2nn1-c1ccccc1	·	·	89*	·	0	77*
COc1cc(C2Nc3ccccc3C(=O)N2c2ccccc2)ccc1O (centres undefined)	-1	5	29*	0	4	5
Cc1ccc(-n2c3nc(=O)[nH]c(=O)c-3cc3cc([N+](=O)[O-])ccc32)cc1	-1	34	46*	16	0	41*
COC(=O)[C@]12C[C@H](CC(=O)N3CCN(C(=O)c4ccco4)CC3)C(=O)N(Cc3ccc(Cl)cc3Cl)C1=C[C@H](C(C)(C)C)O[C@@H]2C	·	·	-3	·	5	·
O=C(CSc1nnc2ccccn12)NNC(=O)c1ccc(Cl)cc1	-2	-2	-6	6	3	·
O=C(O)[C@@H]1CCCN1C(=O)CCc1c[nH]c2ccccc12	5	1	25*	2	-1	-15
Cc1ccc(OCCNC(=O)c2ccc(NC(=O)CC3SC(N4CCCC4)=NC3=O)cc2)cc1 (centres undefined)	4	9	40*	11	3	-1
COc1ccc(C(=O)N(C)Cc2ccccn2)cc1OC1CCN(C(C)C)CC1	-2	-6	6	-2	0	·
Cc1nn2c(=O)cc(CSc3ccccc3NC(=O)c3ccccc3)nc2s1	2	-1	26*	0	1	-5
Cc1ccc(-n2ncc3c(=O)n(CC(=O)N4CCN(c5ccccc5)CC4)cnc32)cc1C	-3	-5	0	8	-2	·
SMILES	PAD4 inh	Apaf1 inhib	TDP2 absorb	GSTO1 inh	PRMT1 FP inh	TDP2 confirm
C/C=C/c1cccc(-c2nc(C(=O)N3CCCCC3)cc3c2[C@H](CCO)N(C(=O)NC(C)C)C3)c1	·	·	-1	·	-2	·
COC(=O)[C@]12C[C@H](CC(=O)NCc3cccc(C(F)(F)F)c3)C(=O)N(CCC3=CCCCC3)C1=C[C@H](C(C)C)O[C@@H]2C1CC1	·	·	-5	·	0	·
CCCC1=[N+](CC(=O)c2ccc(Br)cc2)CCn2cccc21	-6	-1	30*	2	0	5
C=CCSc1nc(C)c(CCCC)c(=O)[nH]1	3	14	0	-19	6	·
O=C(NC1CCCC1)C1CCN(C(=O)c2cc(Cl)ccc2Cl)CC1	-2	-10	26*	10	-1	6
CCOc1ccc2nc(NC(=S)N(C)C)sc2c1	2	-4	26*	-8	4	17
CCOc1cccc(-c2nnc(SCC(=O)Nc3ccc4c(c3)OCO4)n2N)c1	·	·	5	·	3	·
COc1ccc(Oc2c(Cl)cnn(CC(=O)C(c3ccccc3)c3ccccc3)c2=O)cc1	·	·	-7	·	0	·
O=C(O)C(Cc1c[nH]c2ccccc12)NS(=O)(=O)c1ccc(F)cc1 (centres undefined)	·	·	28*	·	1	-1
NC1=C(Br)C(=O)c2ncccc2C1=O	·	·	62*	·	10	65*
O=c1[nH]c(NCCO)nnc1Cc1ccccc1	3	-2	2	1	-6	·
COc1ccc2c(c1)CN1C(=O)N(CC(C)C)S(=O)(=O)CC21 (centres undefined)	·	·	3	·	-2	·
CC(C)CN1C(=O)C[C@]2(C(=O)N(C)c3ccc(NC(=O)C(C)(C)C)cc32)C1c1ccccc1 (some centres undefined)	·	·	0	·	0	·
COc1ccc(C)cc1NC(=O)C(NCC(O)c1ccccc1)c1ccccc1 (centres undefined)	1	8	26*	-4	2	9
Cc1[nH]n(-c2ccccc2)c(=O)c1/C=N/c1nn[nH]n1	0	26	27*	10	-2	9
C[n+]1cccc2cccc([O-])c21	·	·	27*	·	7	28*
CC(=O)c1cccc(S(=O)(=O)NC2CCCCCC2)c1	-1	14	0	7	1	·
N#CC1=C(N)Oc2n[nH]c(-c3cccs3)c2C1c1cccs1 (centres undefined)	12	36	29*	19	-1	1
CCN(CC)CCCN=C1N[C@@H](c2cccc(F)c2)C(C(=O)OC)=C(C)N1Cc1ccccc1	1	9	1	·	1	·
O=S(=O)(Nc1cc(S(=O)(=O)N2CCOCC2)ccc1Cl)c1ccccc1	3	-11	6	·	4	·
COc1cc(/C=C2\C(=O)N(c3ccccc3)N=C2C)ccc1Oc1ccc([N+](=O)[O-])cc1[N+](=O)[O-]	44*	·	65*	33	0	16
COC(=O)CCSc1cc(NCCOC(C)=O)c([N+](=O)[O-])c2nonc12	-11	8	6	4	2	·
CCc1ccc2cc(F)cc(F)c2n1	·	·	45*	·	0	-9
CC(=Nc1cccc(O)c1)c1sc2ccccc2c1O	10	12	7	13	20	·

Screening data: PubChem BioAssay, several laboratories
